This note sets out measurements from ChEMBL document CHEMBL4145640, “De Novo Design, Synthesis, and Biological Evaluation of 3,4-Disubstituted Pyrrolidine Sulfonamides as Potent and Selective Glycine Transporter 1 Competitive Inhibitors” (J Med Chem, 2018).

A word on the Ki: it is the dissociation constant of the complex between target and ligand, obtained from inhibition or displacement. As a reminder, the efflux ratio is a quotient of directional permeabilities that is used to spot active efflux. The term inhibition in vivo denotes the share of the control response that was lost under treatment. A high value points to a response far below the control.

In data set [1] the test system is Salmonella typhimurium. In words: Genotoxicity in Salmonella typhimurium TA98 assessed as induction of mutagenicity by measuring revertant colonies at 0.3 to 1000 ug/well incubated for 48 hrs in presence of liver S9 fraction by mini Ames test. The class given is toxicity, organism-based. To be noted: salmonella enterica subsp. enterica serovar typhimurium, s9, 48 h.

Data set [2] has as its system Salmonella typhimurium. In words: Genotoxicity in Salmonella typhimurium TA100 assessed as induction of mutagenicity by measuring revertant colonies at 0.3 to 1000 ug/well incubated for 48 hrs in presence of liver S9 fraction by mini Ames test. Type of data set: toxicity, organism-based. To be noted: salmonella enterica subsp. enterica serovar typhimurium, s9, 48 h. In general terms: The Ames test uses bacterial strains that need an amino acid and regain growth without it when mutated back.

Data set [3] is described as follows: Stability in pH 7 buffer at 1 mg assessed as compound hydrolysis after several days at room temperature by LC/MS analysis. The class given is physicochemical.
For data set [4], the target named is T1, Sodium- and chloride-dependent glycine transporter 1 (Homo sapiens, UniProt P48067).
T1 sequence (P48067 whole entry): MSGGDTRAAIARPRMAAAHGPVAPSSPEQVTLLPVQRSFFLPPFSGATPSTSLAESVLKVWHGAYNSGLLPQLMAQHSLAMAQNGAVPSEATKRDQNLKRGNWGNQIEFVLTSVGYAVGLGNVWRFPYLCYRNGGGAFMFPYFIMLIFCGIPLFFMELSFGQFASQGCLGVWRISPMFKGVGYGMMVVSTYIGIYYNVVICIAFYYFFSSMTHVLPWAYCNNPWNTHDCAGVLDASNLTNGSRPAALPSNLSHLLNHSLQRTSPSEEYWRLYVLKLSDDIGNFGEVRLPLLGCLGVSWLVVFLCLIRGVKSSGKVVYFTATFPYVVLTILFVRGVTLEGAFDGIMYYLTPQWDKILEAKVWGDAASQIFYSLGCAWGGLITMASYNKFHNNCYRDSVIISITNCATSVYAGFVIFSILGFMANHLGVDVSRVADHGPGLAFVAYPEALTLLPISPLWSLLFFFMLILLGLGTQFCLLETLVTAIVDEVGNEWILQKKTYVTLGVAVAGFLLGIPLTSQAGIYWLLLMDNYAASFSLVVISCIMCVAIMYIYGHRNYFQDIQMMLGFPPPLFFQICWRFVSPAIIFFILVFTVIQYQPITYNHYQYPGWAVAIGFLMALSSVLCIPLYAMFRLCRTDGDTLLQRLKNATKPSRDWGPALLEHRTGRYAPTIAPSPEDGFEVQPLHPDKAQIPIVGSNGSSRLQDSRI
In words: Inhibition of [3H]N-Methyl-SSR504734 binding to human recombinant GlyT1c expressed in CHO cell membranes incubated for 1 hr by liquid scintillation spectrometry.

The next data set deals with MDR1 (P-gp). In words: Efflux ratio in MDCK2-MDR1 cells at 1 uM incubated for 1 hr by LC-MS/MS method. The conditions noted are these: dog, MDCK-MDR1. Type of data set: ADME, cell-based, Canis lupus familiaris. The gist of the method:
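MDCK II cells transfected with MDR1 (human P-gp, lowered canine P-gp) seeded on transwell inserts at 300,000 cells/cm2, media changed day 2, assayed day 4 or 5. Dosed apical or basolateral at 1 µM final (1 mM DMSO stock, 0.1% DMSO) in HBSS + glucose, duplicate, 37 °C for 1 h. Receiver and donor sampled, LC-MS/MS with buspirone internal standard; Papp from ΔQ/Δt·1/(A·C0).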

Data set [5] in a line: Unbound intrinsic clearance in human liver microsomes at 0.5 uM incubated for 4 hrs by equilibrium dialysis and LC-MS/MS method. The class given is ADME, microsome. For orientation: Liver microsomes are vesicles of endoplasmic reticulum, rich in cytochrome P450 enzymes.
Data set [6] is described as follows: Unbound intrinsic clearance in rat liver microsomes at 0.5 uM incubated for 4 hrs by equilibrium dialysis and LC-MS/MS method. Type of data set: ADME, microsome.
Data set [7] can be described thus: Ratio of free drug level in brain to plasma in rat. Type of data set: ADME. The conditions noted are these: read-out: BPR.
Another data set relates to Mus musculus. In words: Inhibition of L687,414-induced hyperactivity in mouse at 1 mg/kg, ip dosed before test. The class given is functional.

With `Cn1cnc(S(=O)(=O)N2CC(Nc3cccc(C(F)(F)F)c3)C(c3cccnc3)C2)c1` (racemic), the Activity result in the data set with Salmonella typhimurium [1] and with Salmonella typhimurium [2] was “Non-Toxic” throughout.

For `Cn1cnc(S(=O)(=O)N2C[C@H]([C@@H]3CCCO3)[C@@H](Nc3cccc(OC(F)(F)F)c3)C2)c1`, the Stability result in data set [3] is reported as “Stable”.

In the case of `Cn1cnc(S(=O)(=O)N2CC(Nc3cccc(Cl)c3)C(c3cccc(F)c3)C2)c1` (racemic), the inhibitory constant (Ki) in data set [4] is 0.042 µM. Further, the efflux ratio at 1 h, 1 µM in the data set on MDR1 (P-gp) is 1. The Activity result in the data set on Salmonella typhimurium [1] and in the data set with Salmonella typhimurium [2] was “Non-Toxic” throughout. For the same compound, the CL free in [5] turned out to be 87 L/h/kg; in data set [6] it was 266 L/h/kg.

For the compound `Cn1cnc(S(=O)(=O)N2CC(Nc3cccc(C(F)(F)F)c3)C(c3ccccc3)C2)c1` (racemic), the inhibition constant Ki in data set [4] was 0.008 µM. Moreover, the Activity entry with Salmonella typhimurium [1] and with Salmonella typhimurium [2] was “Non-Toxic” throughout.

Consider `Cn1cnc(S(=O)(=O)N2CC(Nc3cncc(C(F)(F)F)c3)C(c3ccc(F)cc3)C2)c1` (racemic), for which the Activity entry in the data set on Salmonella typhimurium [1] and in the data set with Salmonella typhimurium [2] was “Non-Toxic” each time.

Take `Cc1cccc(NC2CN(S(=O)(=O)c3cn(C)cn3)CC2c2ccccc2)c1` (racemic): the Ki in data set [4] was in the range of 0.017 to 0.018 µM. Moreover, the efflux ratio at 1 h, 1 µM with MDR1 (P-gp) was 0.9. In addition, in data set [7], the Kp uu is 0.6. In addition, the Activity result with Salmonella typhimurium [1] and in the data set on Salmonella typhimurium [2] was “Non-Toxic” each time. Also, the CL free came out at 49 L/h/kg in [5] and 119 L/h/kg in data set [6].

In the case of `Cn1cnc(S(=O)(=O)N2C[C@H](Nc3ccc(F)c(OC(F)(F)F)c3)[C@@H](c3ccc(F)cc3)C2)c1`, in the data set on Mus musculus, the inhibition in vivo at 1 mg/kg worked out at 100%.

In the case of `Cn1cnc(S(=O)(=O)N2CC(Nc3ccccc3)C(c3ccccc3)C2)c1` (racemic), the inhibition constant Ki in data set [4] was 0.199 µM. For the same compound, the efflux ratio at 1 h, 1 µM with MDR1 (P-gp) is 0.9. In addition, the Activity result with Salmonella typhimurium [1] and in the data set on Salmonella typhimurium [2] was “Non-Toxic” throughout. Besides, the CL free in data set [5] was 15 L/h/kg; in [6], 57 L/h/kg.

Regarding `Cn1cnc(S(=O)(=O)N2CC(Nc3cccc(Cl)c3)C(c3ccc(F)cc3)C2)c1` (racemic), the inhibition constant Ki in data set [4] turned out to be 0.003 µM. The efflux ratio at 1 h, 1 µM in the data set on MDR1 (P-gp) was 1.1. In addition, the Kp uu in [7] is 1.7. Besides, the Activity result in the data set on Salmonella typhimurium [1] and in the data set with Salmonella typhimurium [2] was “Non-Toxic” in each case. Further, the CL free was 203 L/h/kg in data set [5] and 350 L/h/kg in data set [6].
